Assay results reported in ChEMBL document CHEMBL2016491, “Synthesis and structure-activity relationships of (aryloxy)quinazoline ureas as novel, potent, and selective vascular endothelial growth factor receptor-2 inhibitors” (J Med Chem, 2012).

Columns and labels:
[1] = test system: PC-3; assay: Antiproliferative activity against human PC3 cells at 10 uM after 72 hrs by MTS assay; type: functional; settings: PC-3, 72 h
[2] = test system: HT-29; assay: Antiproliferative activity against human HT-29 cells at 10 uM after 72 hrs by MTS assay; type: functional; settings: HT-29, 72 h
In short: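 Single-concentration test at 10 μM, with compound in <0.1% DMSO. Cells were plated at 3000/well in triplicate, given a 24 h pre-incubation, then treated for 72 h at 37 °C, 5% CO2. Growth inhibition (%) was read by MTS. HT29 was grown in DMEM + Glutamax-I with 10% FBS. Mean of at least three independent experiments.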

[3] = Solubility of the compound; type: physicochemical
[4] = test system: MCF7; assay: Antiproliferative activity against human MCF7 cells at 10 uM after 72 hrs by MTS assay; type: functional; settings: MCF7, 72 h
[5] = biological target: Vascular endothelial growth factor receptor 2 (Homo sapiens, UniProt P35968); assay: Inhibition of recombinant human VEGFR-2 using poly(Glu4/Tyr) and [gamma32P]ATP as substrate after 1 hr by scintillation counting
Vascular endothelial growth factor receptor 2, sequence (P35968 whole entry): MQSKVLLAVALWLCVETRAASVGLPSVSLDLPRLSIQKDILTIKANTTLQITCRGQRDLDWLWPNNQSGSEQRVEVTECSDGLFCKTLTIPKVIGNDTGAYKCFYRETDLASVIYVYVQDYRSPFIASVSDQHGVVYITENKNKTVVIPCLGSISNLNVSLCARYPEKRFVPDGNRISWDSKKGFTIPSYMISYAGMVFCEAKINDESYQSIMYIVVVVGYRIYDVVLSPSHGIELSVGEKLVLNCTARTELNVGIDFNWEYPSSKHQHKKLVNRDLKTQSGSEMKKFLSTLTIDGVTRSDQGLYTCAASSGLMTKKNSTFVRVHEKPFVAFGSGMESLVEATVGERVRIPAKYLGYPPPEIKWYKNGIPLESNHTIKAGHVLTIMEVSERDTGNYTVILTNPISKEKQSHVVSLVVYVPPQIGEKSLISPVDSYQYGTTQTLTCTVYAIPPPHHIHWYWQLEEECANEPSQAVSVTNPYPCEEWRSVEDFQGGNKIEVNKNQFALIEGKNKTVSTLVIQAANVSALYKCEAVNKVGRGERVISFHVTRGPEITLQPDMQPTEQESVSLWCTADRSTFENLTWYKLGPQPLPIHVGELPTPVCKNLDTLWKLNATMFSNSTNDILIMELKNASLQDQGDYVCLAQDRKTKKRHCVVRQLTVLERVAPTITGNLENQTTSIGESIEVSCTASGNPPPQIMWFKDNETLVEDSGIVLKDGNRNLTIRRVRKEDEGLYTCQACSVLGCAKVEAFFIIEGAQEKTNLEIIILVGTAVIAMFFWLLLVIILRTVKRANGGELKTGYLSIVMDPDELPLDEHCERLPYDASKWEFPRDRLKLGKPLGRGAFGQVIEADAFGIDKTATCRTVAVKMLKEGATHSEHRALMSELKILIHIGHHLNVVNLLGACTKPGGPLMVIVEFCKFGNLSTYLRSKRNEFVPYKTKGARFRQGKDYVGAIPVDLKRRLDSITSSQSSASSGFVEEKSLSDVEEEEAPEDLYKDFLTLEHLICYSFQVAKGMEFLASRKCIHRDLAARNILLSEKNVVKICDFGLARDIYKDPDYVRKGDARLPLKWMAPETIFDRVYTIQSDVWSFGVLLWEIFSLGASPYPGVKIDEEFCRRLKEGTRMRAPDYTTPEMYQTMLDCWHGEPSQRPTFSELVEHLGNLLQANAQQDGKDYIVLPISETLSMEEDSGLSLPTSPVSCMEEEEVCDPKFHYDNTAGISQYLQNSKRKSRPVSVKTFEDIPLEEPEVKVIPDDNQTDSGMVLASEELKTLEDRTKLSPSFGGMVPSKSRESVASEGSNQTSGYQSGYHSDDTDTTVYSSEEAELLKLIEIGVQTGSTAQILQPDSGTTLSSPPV

[6] = biological target: Epidermal growth factor receptor (Homo sapiens, UniProt P00533); assay: Inhibition of human EGFR expressed in human A431 cells using poly(Glu4/Tyr) and [gamma32P]ATP as substrate after 1 hr by scintillation counting; set-up: species or system A-431
Epidermal growth factor receptor, sequence (P00533 whole entry): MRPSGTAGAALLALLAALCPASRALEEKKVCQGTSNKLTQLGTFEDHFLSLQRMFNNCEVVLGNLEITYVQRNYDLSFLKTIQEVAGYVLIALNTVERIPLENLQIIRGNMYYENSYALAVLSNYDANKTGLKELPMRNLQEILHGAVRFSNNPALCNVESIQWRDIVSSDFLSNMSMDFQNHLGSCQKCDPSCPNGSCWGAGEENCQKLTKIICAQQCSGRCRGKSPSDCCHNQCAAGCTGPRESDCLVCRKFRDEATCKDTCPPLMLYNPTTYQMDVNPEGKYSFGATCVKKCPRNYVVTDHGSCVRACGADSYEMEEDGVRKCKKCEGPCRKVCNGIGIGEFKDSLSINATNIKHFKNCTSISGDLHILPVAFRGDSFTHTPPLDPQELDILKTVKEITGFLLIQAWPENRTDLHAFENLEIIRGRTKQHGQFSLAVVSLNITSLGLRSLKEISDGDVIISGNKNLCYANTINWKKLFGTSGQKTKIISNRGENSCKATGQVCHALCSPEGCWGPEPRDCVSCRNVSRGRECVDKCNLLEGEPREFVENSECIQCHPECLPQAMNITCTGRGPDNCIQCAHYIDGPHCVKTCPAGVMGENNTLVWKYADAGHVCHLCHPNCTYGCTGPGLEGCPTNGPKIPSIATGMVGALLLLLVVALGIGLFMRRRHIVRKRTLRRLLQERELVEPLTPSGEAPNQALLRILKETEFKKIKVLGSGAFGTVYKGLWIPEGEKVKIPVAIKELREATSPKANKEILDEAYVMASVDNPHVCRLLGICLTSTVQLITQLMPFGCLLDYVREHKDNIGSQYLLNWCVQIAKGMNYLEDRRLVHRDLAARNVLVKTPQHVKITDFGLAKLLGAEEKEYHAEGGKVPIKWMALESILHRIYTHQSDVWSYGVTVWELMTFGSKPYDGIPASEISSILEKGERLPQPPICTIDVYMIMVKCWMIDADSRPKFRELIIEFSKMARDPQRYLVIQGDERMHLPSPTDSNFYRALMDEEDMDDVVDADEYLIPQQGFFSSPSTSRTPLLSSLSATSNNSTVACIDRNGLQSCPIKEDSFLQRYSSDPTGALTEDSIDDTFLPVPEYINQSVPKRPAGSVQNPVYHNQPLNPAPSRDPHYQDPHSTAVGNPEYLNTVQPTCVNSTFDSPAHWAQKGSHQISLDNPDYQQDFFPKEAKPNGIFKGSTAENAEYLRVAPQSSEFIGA

[7] = test system: HT-29; assay: Antiproliferative activity against human HT-29 cells after 72 hrs by MTS assay; settings: HT-29, 72 h
[8] = test system: MCF7; assay: Antiproliferative activity against human MCF7 cells after 72 hrs by MTS assay; settings: MCF7, 72 h

Row | Compound | inhibition at 10 µM [1] [%] | inhibition at 10 µM [2] [%] | solubility [3] | inhibition at 10 µM [4] [%] | IC50 [5] [µM] | IC50 [6] [µM] | IC50 [7] [µM] | IC50 [8] [µM]
1 | COc1cc2ncnc(Oc3ccc(NC(=O)Nc4ccccc4)cc3)c2cc1OC | 23 | 10 | Insoluble | 12 | – | – | – | –
2 | COc1cc2ncnc(Oc3cccc(NC(=O)Nc4ccccc4)c3)c2cc1OC | – | – | Insoluble | – | – | – | – | –
3 | COc1ccc(NC(=O)Nc2cccc(Oc3ncnc4cc(OC)c(OC)cc34)c2)cc1 | – | – | Insoluble | – | – | – | – | –
4 | COc1cc2ncnc(Nc3ccc(Br)cc3F)c2cc1OC | 1 | 0 | – | 31 | – | – | – | –
5 | COc1cc2ncnc(Oc3ccc(F)c(Cl)c3)c2cc1OC | 5 | 0 | Insoluble | 0 | 9.8 | – | – | –
6 | COC(=O)Nc1ccc(Nc2ncnc3cc(OC)c(OC)cc23)cc1 | 2 | 10 | – | 27 | – | – | – | –
7 | COC(=O)Nc1ccc(Oc2ncnc3cc(OC)c(OC)cc23)cc1 | – | – | Insoluble | – | – | – | – | –
8 | CCOC(=O)Nc1ccc(Nc2ncnc3cc(OC)c(OC)cc23)cc1 | 12 | 16 | – | 6 | – | – | – | –
9 | CCOC(=O)Nc1ccc(Oc2ncnc3cc(OC)c(OC)cc23)cc1 | – | – | Insoluble | – | – | – | – | –
10 | CCCCNC(=O)Nc1ccc(Oc2ncnc3cc(OC)c(OC)cc23)cc1 | – | – | Insoluble | – | – | – | – | –
11 | COc1cc2ncnc(Oc3ccc(NC(=O)Nc4ccc(Br)cc4)cc3)c2cc1OC | – | – | Insoluble | – | – | – | – | –
12 | COc1cc2ncnc(Oc3ccc(NC(=O)Nc4ccc(F)cc4F)cc3)c2cc1OC | – | – | Insoluble | – | – | – | – | –
13 | COc1cc2ncnc(Oc3ccc(NC(=O)Nc4ccc(F)c(Cl)c4)cc3)c2cc1OC | – | – | Insoluble | – | – | – | – | –
14 | COc1cc2ncnc(Oc3ccc(NC(=O)Nc4ccc5ccccc5c4)cc3)c2cc1OC | – | – | Insoluble | – | – | – | – | –
15 | COc1ccc(NC(=O)Nc2ccc(Oc3ncnc4cc(OC)c(OC)cc34)cc2)cc1 | 12 | 9 | Insoluble | 0 | – | – | – | –
16 | CCNC(=O)Nc1ccc(Nc2ncnc3cc(OC)c(OC)cc23)cc1 | 0 | 0 | – | 6 | 4.65 | > 10 | – | –
17 | CCC(=O)Nc1ccc(Nc2ncnc3cc(OC)c(OC)cc23)cc1 | – | – | – | – | – | > 10 | – | –
18 | CCCC(=O)Nc1ccc(Nc2ncnc3cc(OC)c(OC)cc23)cc1C | 0 | 0 | – | 5 | 4 | – | – | –
19 | COC(=O)Nc1ccc(Nc2ncnc3cc(OC)c(OC)cc23)cc1Cl | 19 | 22 | – | 0 | – | – | – | –
20 | CCCOC(=O)Nc1ccc(Nc2ncnc3cc(OC)c(OC)cc23)cc1C | 6 | 18 | – | 0 | – | – | – | –
21 | CCCCOC(=O)Nc1ccc(Nc2ncnc3cc(OC)c(OC)cc23)cc1C | 4 | 13 | – | 33 | – | – | – | –
22 | COc1cc2ncnc(Nc3ccc(NC(=O)OC(C)C)c(C)c3)c2cc1OC | – | – | – | – | – | 5.8 | – | –
23 | CCCCNC(=O)Nc1ccc(Nc2ncnc3cc(OC)c(OC)cc23)cc1 | 14 | 16 | – | 26 | 5.8 | > 10 | – | –
24 | COc1cccc(NC(=O)Nc2ccc(Nc3ncnc4cc(OC)c(OC)cc34)cc2)c1 | – | – | – | – | – | > 10 | – | –
25 | CCN(CC)CCOc1cc2ncnc(Nc3ccc(F)c(Cl)c3)c2cc1OC | 36 | – | – | 26 | 6.9 | 9.9 | 5.9 | –

Row | Compound | inhibition at 10 µM [1] [%] | inhibition at 10 µM [2] [%] | solubility [3] | inhibition at 10 µM [4] [%] | IC50 [5] [µM] | IC50 [6] [µM] | IC50 [7] [µM] | IC50 [8] [µM]
26 | CCN(CC)CCOc1cc2ncnc(Nc3ccc(Br)cc3F)c2cc1OC | 16 | – | – | 10 | 1 | > 10 | 7.5 | –
27 | CCN(CC)CCOc1cc2ncnc(Nc3ccc(C)c(Br)c3)c2cc1OC | 36 | – | – | – | 6.45 | 9.45 | 2.55 | 9.6
28 | CCN(CC)CCOc1cc2ncnc(Nc3ccc(NC(=O)OC)c(Cl)c3)c2cc1OC | 0 | 38 | – | 0 | 5.2 | > 10 | – | –
29 | CCOC(=O)Nc1ccc(Nc2ncnc3cc(OCCN(CC)CC)c(OC)cc23)cc1Cl | 0 | – | – | 0 | 3.35 | – | 5.45 | –
30 | CCN(CC)CCOc1cc2ncnc(Nc3ccc(NC(=O)OC)c(C)c3)c2cc1OC | 0 | 1 | – | 0 | 6.95 | > 10 | – | –
31 | CCOC(=O)Nc1ccc(Nc2ncnc3cc(OCCN(CC)CC)c(OC)cc23)cc1C | 0 | 11 | – | 0 | – | – | – | –
32 | CCNC(=O)Nc1ccc(Nc2ncnc3cc(OCCN(CC)CC)c(OC)cc23)cc1 | 0 | 0 | – | 0 | 6.6 | > 10 | – | –
33 | CCN(CC)CCOc1cc2c(Nc3ccc(Br)cc3F)ncnc2cc1OC | 0 | 35 | – | 0 | 7.45 | 9.1 | – | –
34 | CCOC(=O)Nc1ccc(Nc2ncnc3cc(OC)c(OCCN(CC)CC)cc23)cc1C | 0 | 36 | – | 0 | – | – | – | –
35 | CCCCOc1cc2c(Nc3ccc(Br)cc3F)ncnc2cc1OCCN(CC)CC | 31 | – | – | – | 5.3 | > 10 | 3.6 | 7.7
36 | CCCCOc1cc2c(Nc3ccc(NC(=O)OC)c(Cl)c3)ncnc2cc1OCCN(CC)CC | 11 | – | – | 33 | 7.4 | > 10 | 2.55 | –
37 | CCCCOc1cc2c(Nc3ccc(NC(=O)OCC)c(Cl)c3)ncnc2cc1OCCN(CC)CC | 40 | – | – | – | – | 9.15 | 2.5 | 7.1
38 | CCCCOc1cc2c(Nc3ccc(NC(=O)OC)c(C)c3)ncnc2cc1OCCN(CC)CC | 0 | – | – | 0 | 9.4 | > 10 | 6.15 | –
39 | CCCCOc1cc2c(Nc3ccc(NC(=O)OCC)c(C)c3)ncnc2cc1OCCN(CC)CC | 0 | – | – | 0 | – | – | 5.8 | –
40 | COc1cc2ncnc(Oc3cccc(NC(C)=O)c3)c2cc1OC | – | – | Insoluble | – | – | – | – | –
41 | COc1cccc(NC(=O)Nc2ccc(Oc3ncnc4cc(OC)c(OC)cc34)cc2)c1 | – | – | Insoluble | – | – | > 10 | – | –
42 | COc1cc2ncnc(Oc3ccc(NC(=O)Nc4cccc(Br)c4)cc3)c2cc1OC | 35 | – | Insoluble | – | 0.006 | > 10 | 9.1 | 9.8
43 | COc1cc2ncnc(Oc3ccc(NC(=O)Nc4ccc(Br)cc4)c(C)c3)c2cc1OC | 7 | 2 | Insoluble | 3 | 0.04 | > 10 | – | –
44 | COc1cc2ncnc(Oc3ccc(NC(=O)Nc4cccc(Br)c4)c(C)c3)c2cc1OC | 25 | 36 | Insoluble | 30 | 0.004 | > 10 | – | –
45 | COc1cc2ncnc(Oc3ccc(NC(=O)Nc4ccc(F)c(Cl)c4)c(C)c3)c2cc1OC | – | – | Insoluble | – | – | > 10 | – | –
46 | COc1cc2ncnc(Oc3ccc(NC(=O)Nc4ccc5ccccc5c4)c(C)c3)c2cc1OC | – | – | Insoluble | – | – | > 10 | – | –
47 | COc1cc2ncnc(Oc3ccc(NC(=O)NC4CCCCC4)cc3)c2cc1OC | – | – | Insoluble | – | – | – | – | –
48 | COc1cc2ncnc(Nc3ccc(Br)cc3)c2cc1OC | 37 | 2 | – | 42 | 0.8 | 3.6 | – | –
49 | COc1cc2ncnc(Nc3ccccc3)c2cc1OC | 9 | 0 | – | 7 | 7 | 4.3 | – | –
